Results as given in ChEMBL document CHEMBL1148017, “Radioiodination of new EGFR inhibitors as potential SPECT agents for molecular imaging of breast cancer” (Bioorg Med Chem, 2007).
Active and inactive are the calls of the source. No cut-off for these calls is given here.

How the values were obtained:
[1] = molecular target: Epidermal growth factor receptor (Homo sapiens) (UniProt P00533); experiment: Inhibition of EGFR autophosphorylation in human A431 cells at 1 uM; type: cell-based; details: A-431
Procedure, shortened: (§1)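 A431 cells grown to about 70% confluence, serum-starved 24 h, then given compound (0.1–5 µM) for 2 h and stimulated with EGF 20 ng/mL for 5 min. Lysates loaded at equal total protein (BCA), run on 8% SDS-PAGE and blotted to PVDF. Probed with anti-phosphotyrosine PY20 and an HRP anti-mouse secondary, detected by ECL. Bands quantified against controls with and without EGF, no drug.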

A-431 = experiment: Growth inhibition of human A431 cells by MTT assay; type: functional, cell-based
Procedure, shortened: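 A431 cells kept in high-glucose D-MEM with 10% foetal calf serum, 37 °C, 5% CO2. Plated at 3×10^3 cells/well and grown 24 h, then exposed to 1–50 µM compound (4 replicates) for 24, 48 and 72 h. MTT 1 mg/mL in phenol-red-free RPMI for 4 h, isopropanol solubilisation, A540 against 620 nm reference. % of untreated control plotted semi-log against concentration; IC50 read from the curve.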

[2] = molecular target: Epidermal growth factor receptor (Homo sapiens) (UniProt P00533); experiment: Inhibition of EGFR autophosphorylation in human A431 cells at 0.1 uM; type: cell-based; details: A-431; procedure, shortened: as §1
[3] = Partition coefficient, log P at pH 7.4; type: physicochemical; details: octanol/water
Procedure, shortened: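 Shake-flask method with back-extraction. Radiotracer placed in mutually saturated octanol and PBS pH 7.4, vortexed and centrifuged (3000 rpm, 10 min, rt). Both phases gamma-counted. 0.5 mL of octanol re-extracted against an equal volume of PBS and counting repeated. log P is taken from the octanol/buffer count ratio.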

Liver [4] = experiment: Biodistribution in CD1 mouse liver at 175 to 200 kBq, iv after 4 hrs; type: ADME, organism-based; details: in vivo
Procedure, shortened: (§2)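 Female CD-1 mice (20-25 g, groups of 5) given the radioiodinated compound via tail vein, 175-200 kBq in saline (100 µL) with 0.1% Tween 20. Injected dose taken as syringe activity before minus after. Killed at 1 and 4 h; organs removed, weighed and gamma-counted. Values are % ID per total organ, mean ± SD.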

Serum = experiment: Protein binding in human serum; type: ADME, cell-free
Procedure, shortened: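 Radioiodinated tracer (≈370 kBq) incubated in 1 mL fresh human serum at 37 °C. Duplicate 100 µL samples taken at 15 min, 1, 2, 4 and 21 h. Proteins precipitated with 200 µL ethanol, cooled to 4 °C and centrifuged. Pellet washed with ethanol and gamma-counted. Pellet activity is expressed as % of total activity.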

Stomach [5] = experiment: Biodistribution in CD1 mouse stomach at 175 to 200 kBq, iv after 1 hr; type: ADME, organism-based; details: in vivo; procedure, shortened: as §2
Thyroid gland [6] = experiment: Biodistribution in CD1 mouse thyroid at 175 to 200 kBq, iv after 4 hrs; type: ADME, organism-based; details: in vivo; procedure, shortened: as §2
Stomach [7] = experiment: Biodistribution in CD1 mouse stomach at 175 to 200 kBq, iv after 4 hrs; type: ADME, organism-based; details: in vivo; procedure, shortened: as §2
Thyroid gland [8] = experiment: Biodistribution in CD1 mouse thyroid at 175 to 200 kBq, iv after 1 hr; type: ADME, organism-based; details: in vivo; procedure, shortened: as §2
Liver [9] = experiment: Biodistribution in CD1 mouse liver at 175 to 200 kBq, iv after 1 hr; type: ADME, organism-based; details: in vivo; procedure, shortened: as §2

Chain of Epidermal growth factor receptor (Homo sapiens) (P00533 whole entry): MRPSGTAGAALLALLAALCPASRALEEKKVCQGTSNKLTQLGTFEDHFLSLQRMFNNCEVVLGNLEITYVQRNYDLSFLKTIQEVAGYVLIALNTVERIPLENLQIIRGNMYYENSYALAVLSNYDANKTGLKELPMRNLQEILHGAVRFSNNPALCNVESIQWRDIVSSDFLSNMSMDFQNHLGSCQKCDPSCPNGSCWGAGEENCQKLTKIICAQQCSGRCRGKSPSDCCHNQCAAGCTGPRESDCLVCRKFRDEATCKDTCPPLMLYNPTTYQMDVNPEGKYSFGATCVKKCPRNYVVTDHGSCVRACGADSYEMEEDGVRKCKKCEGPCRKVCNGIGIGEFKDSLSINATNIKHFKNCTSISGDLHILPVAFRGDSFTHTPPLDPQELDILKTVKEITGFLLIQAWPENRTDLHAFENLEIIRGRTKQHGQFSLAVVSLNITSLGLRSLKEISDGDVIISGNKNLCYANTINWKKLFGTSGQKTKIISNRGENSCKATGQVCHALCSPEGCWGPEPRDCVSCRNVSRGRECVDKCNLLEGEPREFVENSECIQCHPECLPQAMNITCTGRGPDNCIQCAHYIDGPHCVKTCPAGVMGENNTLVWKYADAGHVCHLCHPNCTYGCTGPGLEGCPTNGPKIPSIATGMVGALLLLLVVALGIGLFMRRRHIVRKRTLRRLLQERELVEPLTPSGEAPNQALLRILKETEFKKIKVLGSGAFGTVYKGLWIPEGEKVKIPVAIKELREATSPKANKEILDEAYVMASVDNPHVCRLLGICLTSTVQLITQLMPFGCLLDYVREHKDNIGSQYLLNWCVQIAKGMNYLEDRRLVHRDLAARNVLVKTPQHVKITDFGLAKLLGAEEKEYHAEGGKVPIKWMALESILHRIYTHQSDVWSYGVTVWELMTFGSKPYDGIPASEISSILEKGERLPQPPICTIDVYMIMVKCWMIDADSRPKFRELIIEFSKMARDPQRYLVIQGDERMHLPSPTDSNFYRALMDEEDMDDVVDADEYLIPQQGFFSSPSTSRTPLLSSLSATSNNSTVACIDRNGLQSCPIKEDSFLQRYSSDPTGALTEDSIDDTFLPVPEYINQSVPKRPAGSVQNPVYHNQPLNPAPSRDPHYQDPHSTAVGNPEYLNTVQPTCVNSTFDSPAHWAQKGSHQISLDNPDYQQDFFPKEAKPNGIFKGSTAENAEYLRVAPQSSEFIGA

inhibition [1]	IC50 (A-431)	Activity [2]	logD [3]	Drug uptake (Liver [4])	Activity (Serum)	Drug uptake (Stomach [5])	Drug uptake (Thyroid gland [6])	Drug uptake (Stomach [7])	Drug uptake (Thyroid gland [8])	Drug uptake (Liver [9])	SMILES
95%	25000 nM	–	–	–	–	–	–	–	–	–	Nc1ccc2ncnc(Nc3ccc(F)c(Cl)c3)c2c1
100%	3000 nM	Active	–	–	–	–	–	–	–	–	O=C(CCBr)Nc1ccc2ncnc(Nc3ccc(F)c(Cl)c3)c2c1
100%	2000 nM	Active	–	–	–	–	–	–	–	–	O=C(CCI)Nc1ccc2ncnc(Nc3ccc(F)c(Cl)c3)c2c1
–	–	–	2.25	2.3 %ID	6%	35.2 %ID	13.2 %ID	3.9 %ID	5.7 %ID	6.1 %ID	O=C(CC[125I])Nc1ccc2ncnc(Nc3ccc(F)c(Cl)c3)c2c1
